As usually defined, the IC50 is the midpoint of a concentration-inhibition curve. Low readings indicate greater potency, high ones weaker potency. For orientation: Inhibition means the change of the read-out against control, counted positive when it falls. A lower Inhibition goes with a weak effect.

In experiment [1] the test system is ECV-304. The experiment in a line: Cytotoxic activity against ECV304 (human endothelial) cell line. Format: functional, cell-based. Put shortly:
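1.5 × 10⁴ cells exposed 72 h to compounds in DMSO (final DMSO <0.1%) at 0.5–4 µg/mL, in triplicate wells. Viability read by MTT. Experiment repeated three times; mean IC50 (half-maximal cytotoxicity) reported.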

The subject of experiment [2] is ECV-304. Nature of the experiment: Inhibition of tube-like structure formation in ECV304 (human endothelial) cell line. In kind it is functional.
Experiment [3] is described as follows: Ratio of IC50 against DU145 prostate tumor cell line to IC50 of human endothelial ECV304 cell line. In kind it is functional, ECV-304. A digest of the protocol: (§1)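 Endothelial selectivity ratio = IC50 on the tumor line / IC50 on ECV304. […] Wells in triplicate, experiments in triplicate, mean IC50 used. Ratio <10 rated low, 10–20 moderate, >20 high.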
A short description of experiment [4]: Ratio of IC50 against HT-29 colon tumor cell line to IC50 of human endothelial ECV304 cell line. In kind it is functional. Put shortly: as §1
Experiment [5] in a line: Ratio of IC50 against L132 Lung tumor cell line to IC50 of human endothelial ECV304 cell line. Format: functional. A digest of the protocol:
as §1

Experiment [6] concerns ECV-304. The experiment in a line: Ratio of IC50 against PA-1 ovary tumor cell line to IC50 of human endothelial ECV304 cell line. Format: functional, Female gonad. A digest of the protocol:
as §1

Converted amounts (≈) assume the structure as drawn.

For the compound `CC(C)[C@@H]1CC[C@]2(C(=O)O)CC[C@]3(C)C(CCC4[C@@]5(C)CCC(/N=C/c6ccc(F)cc6F)C(C)(C)C5CC[C@]43C)C12` (stereo not given in full), the IC50 in the experiment with ECV-304 [1] was found to be 2.4 µg/mL (≈ 4.12 µM). For the same compound, the Inhibition in the experiment with ECV-304 [2] is given as 48%. In addition, the ECS ratio in experiment [3] turned out to be 1.04; in experiment [4], 2.04; in experiment [5] it was 1.4; in the experiment on ECV-304 [6], 0.54.
For `C=C(C)[C@@H]1CC[C@]2(C(=O)O)CC[C@]3(C)C(CCC4[C@@]5(C)CC[C@H](OC(=O)Cc6cc(OC)ccc6OC)C(C)(C)C5CC[C@]43C)C12` (stereo not given in full), half-maximal inhibition in the experiment on ECV-304 [1] (IC50) required 1.8 µg/mL (≈ 2.84 µM). Moreover, the results for the ECS ratio in experiment [3], in experiment [4] and in experiment [5] were 0.55, greater than 5.6 and 2.5, respectively.
In the experiment with ECV-304 [1], `C=C(C)[C@@H]1CC[C@]2(C(=O)O)CC[C@]3(C)[C@H](CC[C@@H]4[C@@]5(C)CCC(=O)C(C)(C)[C@@H]5CC[C@]43C)[C@@H]12` [BETUNOLIC ACID] came in with an IC50 of less than 4 µg/mL.
`CC(C)[C@@H]1CC[C@]2(C(=O)O)CC[C@]3(C)C(CCC4[C@@]5(C)CC[C@H](OC(=O)c6cc(F)cc(F)c6)C(C)(C)C5CC[C@]43C)C12` (stereo not given in full) gave a half-inhibitory concentration (IC50) in the experiment with ECV-304 [1] of 0.7 µg/mL (≈ 1.17 µM). Moreover, the ECS ratio in experiment [3] is recorded as 4.5; in experiment [4] it was greater than 14.3; in experiment [5], 1.7.
Regarding `CC(C)[C@@H]1CC[C@]2(C(=O)O)CC[C@]3(C)C(CCC4[C@@]5(C)CC[C@H](O)C(C)(C)C5CC[C@]43C)C12` (stereo not given in full) [DIHYDROBETULINIC ACID], the IC50 in the experiment with ECV-304 [1] is less than 4 µg/mL.
For `C=C(C)[C@@H]1CC[C@]2(C(=O)O)CC[C@]3(C)C(CCC4[C@@]5(C)CC/C(=N\Nc6ccccc6)C(C)(C)C5CC[C@]43C)C12` (stereo not given in full), in the experiment with ECV-304 [1], half-maximal inhibition (IC50) required 2.4 µg/mL (≈ 4.41 µM). For the same compound, the ECS ratio was determined as 2.7 in experiment [3], 4.2 in experiment [4], 1.9 in experiment [5] and 2.08 with ECV-304 [6].
The matching figures for `C=C(C)[C@@H]1CC[C@]2(C(=O)O)CC[C@]3(C)C(CCC4[C@@]5(C)CC[C@H](OC(=O)c6ccc(CCCCC)cc6)C(C)(C)C5CC[C@]43C)C12` (stereo not given in full): 1.9 µg/mL (≈ 3.01 µM), 1.05, 1.84, 3.1 and greater than 2.1.
In the case of `CC(C)[C@@H]1CC[C@]2(C(=O)O)CC[C@]3(C)C(CCC4[C@@]5(C)CCC(/N=C/c6ccc(F)c(F)c6)C(C)(C)C5CC[C@]43C)C12` (stereo not given in full), in the experiment with ECV-304 [1], the IC50 was 0.35 µg/mL (≈ 0.602 µM). The Inhibition with ECV-304 [2] came to 32%. In addition, the ECS ratio in experiment [3] turned out to be 6.2; in experiment [4], 11.4; in experiment [5], 7.1; in the experiment with ECV-304 [6], 3.7.
On to `COc1ccc(NNC2CC[C@@]3(C)C(CC[C@]4(C)C3CCC3C5[C@H](C(C)C)CC[C@]5(C(=O)O)CC[C@]34C)C2(C)C)cc1` (stereo not given in full), for which half-maximal inhibition in the experiment on ECV-304 [1] (IC50) was put at 0.4 µg/mL (≈ 0.691 µM). Besides, the results for the ECS ratio in experiment [3] and in experiment [4] were 21.1 and 0.87, respectively.
The compound `CC(C)[C@@H]1CC[C@]2(C(=O)O)CC[C@]3(C)C(CCC4[C@@]5(C)CCC(=O)C(C)(C)C5CC[C@]43C)C12` (stereo not given in full) showed an IC50 with ECV-304 [1] of less than 4 µg/mL.
In the case of `C=CC(=O)OC(=O)[C@]12CC[C@@H](C(=C)C)C1C1CCC3[C@@]4(C)CC[C@H](O)C(C)(C)C4CC[C@@]3(C)[C@]1(C)CC2` (stereo not given in full), it took 4 µg/mL (≈ 7.83 µM) to reach half-maximal inhibition with ECV-304 [1] (IC50). The ECS ratio in experiment [3] was greater than 2.5; in experiment [4], 2.5; in experiment [5], 0.43; in the experiment with ECV-304 [6], greater than 1.
`C=C(C)[C@@H]1CC[C@]2(C(=O)O)CC[C@]3(C)[C@H](CC[C@@H]4[C@@]5(C)CC[C@H](O)C(C)(C)[C@@H]5CC[C@]43C)[C@@H]12` [BETULINIC ACID]: the midpoint of inhibition with ECV-304 [1], the IC50, lay at 1.2 µg/mL (≈ 2.63 µM). The values for the ECS ratio (in experiment [3]; in experiment [5]; in the experiment on ECV-304 [6]) were 2.2, 1 and 3.2, respectively.
In turn, `CC(C)[C@@H]1CC[C@]2(C(=O)O)CC[C@]3(C)C(CCC4[C@@]5(C)CC[C@H](OC(=O)c6ccccc6C(F)(F)F)C(C)(C)C5CC[C@]43C)C12` (stereo not given in full) displayed an IC50 with ECV-304 [1] of 2.6 µg/mL (≈ 4.12 µM). Further, the ECS ratio was greater than 1.5 in experiment [3], 3.84 in experiment [4], 1.5 in experiment [5] and greater than 1.53 in the experiment on ECV-304 [6].
Consider `CC(C)[C@@H]1CC[C@]2(C(=O)O)CC[C@]3(C)C(CCC4[C@@]5(C)CCC(N)C(C)(C)C5CC[C@]43C)C12` (stereo not given in full), for which the IC50 in the experiment on ECV-304 [1] is less than 4 µg/mL.
Still for that read-out and setting: the figure for `CC(C)[C@@H]1CC[C@]2(C(=O)O)CC[C@]3(C)C(CCC4[C@@]5(C)CC/C(=N\Nc6ccccc6)C(C)(C)C5CC[C@]43C)C12` (stereo not given in full) is less than 4 µg/mL; for `COc1ccc(N/N=C2\CC[C@@]3(C)C(CC[C@]4(C)C3CCC3C5[C@H](C(C)C)CC[C@]5(C(=O)O)CC[C@]34C)C2(C)C)cc1` (stereo not given in full) it is less than 4 µg/mL.
The compound `CC(C)[C@@H]1CC[C@]2(C(=O)O)CC[C@]3(C)C(CCC4[C@@]5(C)CC[C@H](OC(=O)c6ccc(F)cc6F)C(C)(C)C5CC[C@]43C)C12` (stereo not given in full) displayed an IC50 with ECV-304 [1] of 0.7 µg/mL (≈ 1.17 µM). In the experiment on ECV-304 [2], the Inhibition came out at 20%. In addition, the ECS ratio is on record as 3.5 in experiment [3], 2.4 in experiment [4], 1.5 in experiment [5] and 2.3 in the experiment with ECV-304 [6].
`C=C(C)[C@@H]1CC[C@]2(C(=O)O)CC[C@]3(C)C(CCC4[C@@]5(C)CC[C@H](OC(=O)c6ccc(CCCCCCC)cc6)C(C)(C)C5CC[C@]43C)C12` (stereo not given in full) came in with an IC50 with ECV-304 [1] of 1.7 µg/mL (≈ 2.58 µM). Further, the ECS ratio in experiment [3] is given as greater than 5.8; in experiment [4] it was greater than 5.89; in experiment [5], 4.1; with ECV-304 [6] it was greater than 2.3.
On the same counts, the results for `C=C(C)[C@@H]1CC[C@]2(C(=O)O)CC[C@]3(C)C(CCC4[C@@]5(C)CC[C@H](OC(=O)c6cccc(C(F)(F)F)c6)C(C)(C)C5CC[C@]43C)C12` (stereo not given in full) are 0.9 µg/mL (≈ 1.43 µM), greater than 11.1, greater than 11.1, 3 and greater than 4.4.
On the same counts, the results for `C=CC(=O)OC(=O)[C@]12CC[C@@H](C(C)C)C1C1CCC3[C@@]4(C)CC[C@H](O)C(C)(C)C4CC[C@@]3(C)[C@]1(C)CC2` (stereo not given in full) are 2 µg/mL (≈ 3.9 µM), greater than 2, 5, 2 and 0.75.
As to `CC(C)[C@@H]1CC[C@]2(C(=O)O)CC[C@]3(C)C(CCC4[C@@]5(C)CC/C(=N\O)C(C)(C)C5CC[C@]43C)C12` (stereo not given in full), the IC50 with ECV-304 [1] is less than 4 µg/mL.
Turning to `CC(C)[C@@H]1CC[C@]2(C(=O)O)CC[C@]3(C)C(CCC4[C@@]5(C)CCC(NNc6ccccc6)C(C)(C)C5CC[C@]43C)C12` (stereo not given in full), the IC50 in the experiment on ECV-304 [1] is 0.5 µg/mL (≈ 0.911 µM). For the same compound, the ECS ratio was 19.8 in experiment [3], 3.5 in experiment [4], 1.6 in experiment [5] and 7 in the experiment on ECV-304 [6].

The values are drawn from ChEMBL document CHEMBL1146641, “Synthesis of 3-O-acyl/3-benzylidene/3-hydrazone/3-hydrazine/17-carboxyacryloyl ester derivatives of betulinic acid as anti-angiogenic agents” (Bioorg Med Chem Lett, 2004).
